Laboratory results reported in ChEMBL document CHEMBL4038305, “Benzoxaborole Antimalarial Agents. Part 5. Lead Optimization of Novel Amide Pyrazinyloxy Benzoxaboroles and Identification of a Preclinical Candidate” (J Med Chem, 2017).
pIC50: −log10 of the molar value.

Experiments:
Plasmodium berghei [1] = assay: Antimalarial activity against Plasmodium berghei infected in Swiss Webster mouse assessed as mouse survival rate at 0.3 mg/kg administered once daily via oral gavage for 4 consecutive days beginning 1 hr after infection measured on day 5 post infection relative to control; format: functional
Summary of the method: (§1)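 Mice given an intraperitoneal injection of P. berghei-infected erythrocytes taken from a previously infected animal. Oral dosing once daily for 4 consecutive days, starting 1 h after infection. Vehicle: polyethylene glycol 300/propylene glycol/water (weight ratio 55/25/20). Percent survival recorded daily from day 4 to day 20. Chloroquine 30 mg/kg and vehicle-only groups served as controls.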

Rattus norvegicus [2] = assay: Genotoxicity in rat assessed as micronuclei in polychromatic erythrocyte cells in bone marrow at 500 to 2000 mg/kg administered via oral gavage measured after 24 to 48 hrs post dose by micronucleus assay; format: toxicity, organism-based; details: in vivo
Plasmodium berghei [3] = assay: Antimalarial activity against Plasmodium berghei infected in Swiss Webster mouse assessed as mouse survival rate at 11 mg/kg administered once daily via oral gavage for 4 consecutive days beginning 1 hr after infection measured on day 11 post infection relative to control; format: functional; summary of the method: as §1
Salmonella typhimurium [4] = assay: Genotoxicity in Salmonella typhimurium TA1535 assessed as number of revertants per plate at 500 ug/plate in presence of rat liver S9 fraction by Ames test (reference value: 10); format: toxicity; details: salmonella enterica subsp. enterica serovar typhimurium
Salmonella typhimurium [5] = assay: Genotoxicity in Salmonella typhimurium TA1535 assessed as number of revertants per plate at 1.5 ug/plate in absence of rat liver S9 fraction by Ames test (reference value: 10 +/- 3); format: toxicity; details: salmonella enterica subsp. enterica serovar typhimurium
Salmonella typhimurium [6] = assay: Genotoxicity in Salmonella typhimurium TA1537 assessed as number of revertants per plate at 5 ug/plate in presence of rat liver S9 fraction by Ames test (reference value: 11 +/- 4); format: toxicity; details: salmonella enterica subsp. enterica serovar typhimurium
Lymphocyte [7] = assay: Genotoxicity in human lymphocytes assessed as replication index at 355.15 ug/mL after 3 hrs in presence of rat liver S9 fraction by micronucleus assay relative to control; format: toxicity, cell-based; details: s9, 3 h
Summary of the method: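 Human lymphocytes exposed for 3 h with or without rat liver S9, or 28 h without S9, with 1% DMSO as vehicle control. Replication index = (binucleated + 2 × multinucleated cells)/total cells. Cytotoxicity (%) = 100 − (RI treated/RI vehicle) × 100.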

Salmonella typhimurium [8] = assay: Genotoxicity in Salmonella typhimurium TA98 assessed as number of revertants per plate at 5 ug/plate in presence of rat liver S9 fraction by Ames test (reference value: 19 +/- 8); format: toxicity; details: salmonella enterica subsp. enterica serovar typhimurium
Salmonella typhimurium [9] = assay: Genotoxicity in Salmonella typhimurium TA98 assessed as number of revertants per plate at 5000 ug/plate in absence of rat liver S9 fraction by Ames test (reference value: 14 +/- 6); format: toxicity; details: salmonella enterica subsp. enterica serovar typhimurium
Salmonella typhimurium [10] = assay: Genotoxicity in Salmonella typhimurium TA1537 assessed as number of revertants per plate at 500 ug/plate in absence of rat liver S9 fraction by Ames test (reference value: 19 +/- 9); format: toxicity; details: salmonella enterica subsp. enterica serovar typhimurium
Plasmodium falciparum [11] = assay: Antimalarial activity against Plasmodium falciparum TM90C2A infected in human erythrocytes assessed as reduction in [3H]-hypoxanthine incorporation preincubated for 24 hrs followed by [3H]-hypoxanthine addition measured after 24 hrs by scintillation counting method; format: functional, cell-based
Salmonella typhimurium [12] = assay: Genotoxicity in Salmonella typhimurium TA1537 assessed as number of revertants per plate at 150 ug/plate in presence of rat liver S9 fraction by Ames test (reference value: 11 +/- 4); format: toxicity; details: salmonella enterica subsp. enterica serovar typhimurium
Plasmodium falciparum [13] = assay: Antimalarial activity against Plasmodium falciparum D6 infected in human erythrocytes assessed as reduction in [3H]-hypoxanthine incorporation preincubated for 24 hrs followed by [3H]-hypoxanthine addition measured after 24 hrs by scintillation counting method; format: functional, cell-based
Salmonella typhimurium [14] = assay: Genotoxicity in Salmonella typhimurium TA1537 assessed as number of revertants per plate at 5000 ug/plate in absence of rat liver S9 fraction by Ames test (reference value: 19 +/- 9); format: toxicity; details: salmonella enterica subsp. enterica serovar typhimurium
Escherichia coli [15] = assay: Genotoxicity in Escherichia coli WP2uvrA assessed as number of revertants per plate at 1500 ug/plate in presence of rat liver S9 fraction by Ames test (reference value: 42 +/- 6); format: toxicity
Salmonella typhimurium [16] = assay: Genotoxicity in Salmonella typhimurium TA98 assessed as number of revertants per plate at 15 ug/plate in presence of rat liver S9 fraction by Ames test (reference value: 19 +/- 8); format: toxicity; details: salmonella enterica subsp. enterica serovar typhimurium
Salmonella typhimurium [17] = assay: Genotoxicity in Salmonella typhimurium TA98 assessed as number of revertants per plate at 500 ug/plate in presence of rat liver S9 fraction by Ames test (reference value: 19 +/- 8); format: toxicity; details: salmonella enterica subsp. enterica serovar typhimurium
Escherichia coli [18] = assay: Genotoxicity in Escherichia coli WP2uvrA assessed as number of revertants per plate at 150 ug/plate in absence of rat liver S9 fraction by Ames test (reference value: 45 +/- 9); format: toxicity
Salmonella typhimurium [19] = assay: Genotoxicity in Salmonella typhimurium TA98 assessed as number of revertants per plate at 500 ug/plate in absence of rat liver S9 fraction by Ames test (reference value: 14 +/- 6); format: toxicity; details: salmonella enterica subsp. enterica serovar typhimurium
Salmonella typhimurium [20] = assay: Genotoxicity in Salmonella typhimurium TA98 assessed as number of revertants per plate at 150 ug/plate in presence of rat liver S9 fraction by Ames test (reference value: 19 +/- 8); format: toxicity; details: salmonella enterica subsp. enterica serovar typhimurium
Rattus norvegicus [21] = assay: Genotoxicity in rat assessed as change in polychromatic erythrocytes in bone marrow at 1000 mg/kg administered via oral gavage measured after 24 hrs post dose by micronucleus assay relative to control; format: toxicity, organism-based; details: in vivo
Salmonella typhimurium [22] = assay: Genotoxicity in Salmonella typhimurium TA98 assessed as number of revertants per plate at 5000 ug/plate in presence of rat liver S9 fraction by Ames test (reference value: 19 +/- 8); format: toxicity; details: salmonella enterica subsp. enterica serovar typhimurium
Escherichia coli [23] = assay: Genotoxicity in Escherichia coli WP2uvrA assessed as number of revertants per plate at 1.5 ug/plate in presence of rat liver S9 fraction by Ames test (reference value: 42 +/- 6); format: toxicity
Escherichia coli [24] = assay: Genotoxicity in Escherichia coli WP2uvrA assessed as number of revertants per plate at 500 ug/plate in presence of rat liver S9 fraction by Ames test (reference value: 42 +/- 6); format: toxicity
Lymphocyte [25] = assay: Genotoxicity in human lymphocytes assessed as increase in frequency of micronucleated cells at 160 ug/mL after 3 hrs in presence of rat liver S9 fraction by micronucleus assay (reference value: 0.63%); format: toxicity, cell-based; details: s9, 3 h
Escherichia coli [26] = assay: Genotoxicity in Escherichia coli WP2uvrA assessed as number of revertants per plate at 1500 ug/plate in absence of rat liver S9 fraction by Ames test (reference value: 45 +/- 9); format: toxicity
Salmonella typhimurium [27] = assay: Genotoxicity in Salmonella typhimurium TA1535 assessed as number of revertants per plate at 15 ug/plate in presence of rat liver S9 fraction by Ames test (reference value: 10); format: toxicity; details: salmonella enterica subsp. enterica serovar typhimurium
Plasmodium berghei [28] = assay: Antimalarial activity against Plasmodium berghei infected in Swiss Webster mouse assessed as mouse survival rate at 200 mg/kg administered once daily via oral gavage for 4 consecutive days beginning 1 hr after infection measured on day 16 post infection relative to control; format: functional
Summary of the method: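 P. berghei-infected erythrocytes taken from a previously infected mouse were injected intraperitoneally. Oral dosing, once daily for 4 consecutive days, began 1 h after infection, in polyethylene glycol 300/propylene glycol/water (55/25/20 by weight). Chloroquine at 30 mg/kg was the positive control, with a vehicle-only group. Percent survival was recorded daily from day 4 to day 20.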

Structure (SMILES): Cc1c(Oc2cnc(C(=O)NC(C)CO)cn2)ccc2c1B(O)OC2 (stereo not drawn)
- survival at 0.3 mg/kg (Plasmodium berghei [1]): 20%

Structure (SMILES): Cc1c(Oc2cnc(C(=O)NCCO)cn2)ccc2c1B(O)OC2
- Activity (Rattus norvegicus [2]): Non-Toxic

Structure (SMILES): Cc1c(Oc2cnc(C(=O)N3CC(O)(C(C)C)C3)cn2)ccc2c1B(O)OC2
- survival at 11 mg/kg (Plasmodium berghei [3]): 20%

Structure (SMILES): Cc1c(Oc2cnc(C(=O)N3CC(C)(O)C3)cn2)ccc2c1B(O)OC2
- Activity (Salmonella typhimurium [4]): 6
- Activity (Salmonella typhimurium [5]): 12
- Activity (Salmonella typhimurium [6]): 22
- Activity (Lymphocyte [7]): 7%
- Activity (Salmonella typhimurium [8]): 15
- Activity (Salmonella typhimurium [9]): 9
- Activity (Salmonella typhimurium [10]): 14
- pIC50 (Plasmodium falciparum [11]): 7.19
- Activity (Salmonella typhimurium [12]): 12
- pIC50 (Plasmodium falciparum [13]): 7.21
- Activity (Salmonella typhimurium [14]): 10
- Activity (Escherichia coli [15]): 26
- Activity (Salmonella typhimurium [16]): 13
- Activity (Salmonella typhimurium [17]): 18
- Activity (Escherichia coli [18]): 56
- Activity (Salmonella typhimurium [19]): 10
- Activity (Salmonella typhimurium [20]): 10
- Activity (Rattus norvegicus [21]): 0%
- Activity (Salmonella typhimurium [22]): 18
- Activity (Escherichia coli [23]): 39
- Activity (Escherichia coli [24]): 35
- Activity (Lymphocyte [25]): 0.5%
- Activity (Escherichia coli [26]): 33
- Activity (Salmonella typhimurium [27]): 12

Structure (SMILES): CCCC1(O)CN(C(=O)c2cnc(Oc3ccc4c(c3C)B(O)OC4)cn2)C1
- survival at 200 mg/kg (Plasmodium berghei [28]): 100%
